# Data from ChEMBL document CHEMBL4024779, “Novel Terminal Bipheny-Based Diapophytoene Desaturases (CrtN) Inhibitors as Anti-MRSA/VISR/LRSA Agents with Reduced hERG Activity” (J Med Chem, 2018).
# Numbering of substitutions follows the chain as printed. Calls of active or inactive are those of the source. The calls are words filed in the database; no cut-off is given here.
# How the values were obtained:
# Staphylococcus aureus [1] = assay: Chemo-sensitization activity in non-pigmented Staphylococcus aureus Newman assessed as increase in H2O2-induced bacterial death by measuring survival rate pre-incubated for 24 hrs followed by H2O2 addition measured after 30 mins by serial dilution method (reference value: 33.3%); assay type: functional
# Outline: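 S. aureus Newman was pre-incubated with 1 µM compound, with N-acetylcysteine as antioxidant control, or mock-treated. Cells were then exposed to 1.5% H2O2. Percent bacterial survival was compared with the mock-treated culture.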
# [2] = biological target: T1, 4,4'-diapophytoene desaturase (4,4'-diaponeurosporene-forming) (Staphylococcus aureus (strain MW2)) (UniProt Q8NUQ6); assay: Inhibition of CrtN in methicillin-resistant Staphylococcus aureus USA400 MW2 assessed as increase in H2O2-induced bacterial death by measuring survival rate preincubated for 24 hrs followed by H2O2 addition measured after 30 mins by serial dilution method (reference value: 28.7%); details: Staphylococcus aureus subsp. aureus MW2
# T1 sequence (whole entry): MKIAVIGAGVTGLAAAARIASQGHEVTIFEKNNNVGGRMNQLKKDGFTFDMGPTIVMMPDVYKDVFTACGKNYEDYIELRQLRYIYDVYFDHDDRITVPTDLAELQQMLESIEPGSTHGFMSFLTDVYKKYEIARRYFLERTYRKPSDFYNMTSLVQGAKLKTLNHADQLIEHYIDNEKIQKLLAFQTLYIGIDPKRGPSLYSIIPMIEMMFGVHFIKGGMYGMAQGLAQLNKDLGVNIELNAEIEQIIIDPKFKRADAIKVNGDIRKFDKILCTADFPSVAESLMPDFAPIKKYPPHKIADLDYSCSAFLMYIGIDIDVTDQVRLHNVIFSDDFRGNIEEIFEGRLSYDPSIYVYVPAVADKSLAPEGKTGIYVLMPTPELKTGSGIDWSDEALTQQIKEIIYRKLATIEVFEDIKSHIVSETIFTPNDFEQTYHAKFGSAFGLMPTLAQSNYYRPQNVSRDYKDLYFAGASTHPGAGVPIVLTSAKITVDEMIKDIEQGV
# Outline: (§1)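 Bacteria pretreated with 1 µM inhibitor or mock; N-acetylcysteine-treated cells served as control. Cells then exposed to 1.5% H2O2, and percent survival determined.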
# [3] = biological target: T2, 4,4'-diapophytoene desaturase (4,4'-diaponeurosporene-forming) (Staphylococcus aureus (strain USA300)) (UniProt Q2FDU6); assay: Inhibition of CrtN in methicillin-resistant Staphylococcus aureus LAC USA300 assessed as increase in H2O2-induced bacterial death by measuring survival rate preincubated for 24 hrs followed by H2O2 addition measured after 30 mins by serial dilution method (reference value: 29.0%); outline: as §1
# T2 sequence (whole entry): T1 sequence (whole entry) with Q500R
# [4] = biological target: T3, 4,4'-diapophytoene desaturase (4,4'-diaponeurosporene-forming) (Staphylococcus aureus (strain Mu50 / ATCC 700699)) (UniProt Q99R76); assay: Inhibition of CrtN in methicillin-resistant Staphylococcus aureus Mu50 assessed as increase in H2O2-induced bacterial death by measuring survival rate at preincubated for 24 hrs followed by H2O2 addition measured after 30 mins by serial dilution method (reference value: 29.0%); details: Staphylococcus aureus subsp. aureus Mu50; outline: as §1
# T3 sequence (whole entry): T1 sequence (whole entry) with Q500R
# Staphylococcus aureus [5] = assay: Antibacterial activity against Staphylococcus aureus Newman after 24 hrs by broth dilution method; assay type: functional
# [6] = Half life in human liver microsomes at 2 uM after 60 mins in presence of NADPH by LC-MS/MS method; assay type: ADME, microsome; details: liver microsomes
# Liver = assay: In-vitro intrinsic clearance in human liver microsomes at 2 uM after 60 mins in presence of NADPH by LC-MS/MS method; assay type: ADME, microsome; details: 1 h
# [7] = biological target: 4,4'-diapophytoene synthase (Staphylococcus aureus, UniProt A9JQL9); assay: Inhibition of CrtM in Staphylococcus aureus assessed as reduction in staphyloxanthin levels after 72 hrs by spectrophotometric method
# Staphylococcus aureus [8] = assay: In vivo anti-virulence activity against methicillin-resistant Staphylococcus aureus Mu50 infected in BALB/c mouse model assessed as reduction in bacterial load in heart at 0.4 mg bid for 4.5 days administered intraperitoneally 6 hrs post infection by serial dilution method; assay type: functional, organism-based
# Staphylococcus aureus [9] = assay: In vivo anti-virulence activity against methicillin-resistant Staphylococcus aureus LRSA56 infected in BALB/c mouse model assessed as reduction in bacterial load in kidney at 0.4 mg bid for 3.5 days administered intraperitoneally 6 hrs post infection by serial dilution method relative to control; assay type: functional, organism-based
# Outline: (§2)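 Mice were infected by retro-orbital injection with LRSA56 (5.0 × 10^7 CFU) or LRSA202 (7.0 × 10^7 CFU). Compound was given intraperitoneally 6 h after infection. […] Log10 CFU was counted in kidneys and hearts, with groups compared by two-tailed Mann-Whitney test.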
# Staphylococcus aureus [10] = assay: In vivo anti-virulence activity against methicillin-resistant Staphylococcus aureus LRSA56 infected in BALB/c mouse model assessed as reduction in bacterial load in heart at 0.4 mg bid for 3.5 days administered intraperitoneally 6 hrs post infection by serial dilution method relative to control; assay type: functional, organism-based; outline: as §2
# Staphylococcus aureus [11] = assay: In vivo anti-virulence activity against methicillin-resistant Staphylococcus aureus LRSA202 infected in BALB/c mouse model assessed as reduction in bacterial load in kidney at 0.4 mg bid for 3.5 days administered intraperitoneally 6 hrs post infection by serial dilution method relative to control; assay type: functional, organism-based; outline: as §2
# Staphylococcus aureus [12] = assay: In vivo anti-virulence activity against methicillin-resistant Staphylococcus aureus LRSA202 infected in BALB/c mouse model assessed as reduction in bacterial load in heart at 0.4 mg bid for 3.5 days administered intraperitoneally 6 hrs post infection by serial dilution method relative to control; assay type: functional, organism-based; outline: as §2
# Staphylococcus aureus [13] = assay: In vivo anti-virulence activity against Staphylococcus aureus Mu50 infected in BALB/c mouse model assessed as reduction in bacterial load in kidney at 0.4 mg bid for 4.5 days administered […] 6 hrs post infection by serial dilution method relative to control; assay type: functional, organism-based
# Staphylococcus aureus [14] = assay: In vivo anti-virulence activity against methicillin-resistant Staphylococcus aureus NRS271 infected in BALB/c mouse model assessed as reduction in bacterial load in heart at 0.4 mg bid for 4.5 days administered intraperitoneally 6 hrs post infection by serial dilution method; assay type: functional, organism-based
# Staphylococcus aureus [15] = assay: In vivo anti-virulence activity against methicillin-resistant Staphylococcus aureus LRSA202 infected in BALB/c mouse model assessed as reduction in bacterial load in kidney at 0.1 mg bid for 3.5 days administered intraperitoneally 6 hrs post infection by serial dilution method relative to control; assay type: functional, organism-based; outline: as §2
# Staphylococcus aureus [16] = assay: In vivo anti-virulence activity against methicillin-resistant Staphylococcus aureus LRSA202 infected in BALB/c mouse model assessed as reduction in bacterial load in heart at 0.1 mg bid for 3.5 days administered intraperitoneally 6 hrs post infection by serial dilution method relative to control; assay type: functional, organism-based; outline: as §2
# Staphylococcus aureus [17] = assay: In vivo anti-virulence activity against Staphylococcus aureus NRS271 infected in BALB/c mouse model assessed as reduction in bacterial load in kidney at 0.4 mg bid for 4.5 days administered orally 6 hrs post infection by serial dilution method relative to control; assay type: functional, organism-based
# [18] = biological target: T4, 4,4'-diapophytoene desaturase (4,4'-diaponeurosporene-forming) (Staphylococcus aureus (strain MW2), UniProt Q8NUQ6); assay: Inhibition of CrtN in methicillin-resistant Staphylococcus aureus USA400 MW2 assessed as reduction in staphyloxanthin levels after 48 hrs by spectrophotometric method-based pigment inhibition assay; parameters: species or system Staphylococcus aureus subsp. aureus MW2
# T4 sequence (Q8NUQ6 whole entry): T1 sequence (whole entry)
# [19] = biological target: T5, 4,4'-diapophytoene desaturase (4,4'-diaponeurosporene-forming) (Staphylococcus aureus (strain USA300), UniProt Q2FDU6); assay: Inhibition of CrtN in methicillin-resistant Staphylococcus aureus LAC USA300 assessed as reduction in staphyloxanthin levels after 48 hrs by spectrophotometric method-based pigment inhibition assay
# T5 sequence (Q2FDU6 whole entry): T1 sequence (whole entry) with Q500R
# [20] = biological target: T6, 4,4'-diapophytoene desaturase (4,4'-diaponeurosporene-forming) (Staphylococcus aureus (strain Mu50 / ATCC 700699), UniProt Q99R76); assay: Inhibition of CrtN in methicillin-resistant Staphylococcus aureus Mu50 assessed as reduction in staphyloxanthin levels after 48 hrs by spectrophotometric method-based pigment inhibition assay; parameters: species or system Staphylococcus aureus subsp. aureus Mu50
# T6 sequence (Q99R76 whole entry): T1 sequence (whole entry) with Q500R
# [21] = Inhibition of CrtN in methicillin-resistant Staphylococcus aureus NRS271 assessed as reduction in staphyloxanthin levels after 48 hrs by spectrophotometric method-based pigment inhibition assay
# [22] = Aqueous solubility of compound after 24 hrs by HPLC method; assay type: physicochemical
# [23] = biological target: Voltage-gated inwardly rectifying potassium channel KCNH2 (Homo sapiens, UniProt Q12809); assay: Inhibition of human ERG expressed in CHO cells at -80 mV holding potential after 3 mins by QPatch test; assay type: cell-based
# [24] = biological target: T7, 4,4'-diapophytoene desaturase (4,4'-diaponeurosporene-forming) (Staphylococcus aureus (strain Newman), UniProt O07855); assay: Inhibition of Staphylococcus aureus Newman 6His-tagged CrtN expressed in Escherichia coli BL21 (DE3)/pET28a::CrtN assessed as reduction in staphyloxanthin levels using diapophytoene as substrate after overnight incubation by spectrophotometric analysis; parameters: species or system Staphylococcus aureus subsp. aureus str. Newman
# T7 sequence (O07855 whole entry): T1 sequence (whole entry) with Q500R
# Trichophyton rubrum = assay: In vitro antifungal activity against Trichophyton rubrum after 7 days by serial dilution method; assay type: functional; details: 168 h
# Nannizzia gypsea = assay: In vitro antifungal activity against Microsporum gypseum after 7 days by serial dilution method; assay type: functional; details: 168 h
# Trichophyton verrucosum = assay: In vitro antifungal activity against Trichophyton verrucosum after 7 days by serial dilution method; assay type: functional; details: 168 h
# [25] = system: Trichophyton mentagrophytes; assay: In vitro antifungal activity against Trichophyton mentagrophytes after 7 days by serial dilution method; assay type: functional; details: 168 h
# Chain of 4,4'-diapophytoene synthase (A9JQL9 whole entry): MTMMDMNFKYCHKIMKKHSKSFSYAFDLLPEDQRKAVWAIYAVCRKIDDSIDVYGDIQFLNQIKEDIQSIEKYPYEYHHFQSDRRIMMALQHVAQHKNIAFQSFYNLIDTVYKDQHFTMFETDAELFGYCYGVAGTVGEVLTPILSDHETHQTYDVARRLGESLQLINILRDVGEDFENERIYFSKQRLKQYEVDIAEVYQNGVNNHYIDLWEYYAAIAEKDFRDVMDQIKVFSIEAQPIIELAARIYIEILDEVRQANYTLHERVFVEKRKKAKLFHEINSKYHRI
# Chain of Voltage-gated inwardly rectifying potassium channel KCNH2 (Q12809 whole entry): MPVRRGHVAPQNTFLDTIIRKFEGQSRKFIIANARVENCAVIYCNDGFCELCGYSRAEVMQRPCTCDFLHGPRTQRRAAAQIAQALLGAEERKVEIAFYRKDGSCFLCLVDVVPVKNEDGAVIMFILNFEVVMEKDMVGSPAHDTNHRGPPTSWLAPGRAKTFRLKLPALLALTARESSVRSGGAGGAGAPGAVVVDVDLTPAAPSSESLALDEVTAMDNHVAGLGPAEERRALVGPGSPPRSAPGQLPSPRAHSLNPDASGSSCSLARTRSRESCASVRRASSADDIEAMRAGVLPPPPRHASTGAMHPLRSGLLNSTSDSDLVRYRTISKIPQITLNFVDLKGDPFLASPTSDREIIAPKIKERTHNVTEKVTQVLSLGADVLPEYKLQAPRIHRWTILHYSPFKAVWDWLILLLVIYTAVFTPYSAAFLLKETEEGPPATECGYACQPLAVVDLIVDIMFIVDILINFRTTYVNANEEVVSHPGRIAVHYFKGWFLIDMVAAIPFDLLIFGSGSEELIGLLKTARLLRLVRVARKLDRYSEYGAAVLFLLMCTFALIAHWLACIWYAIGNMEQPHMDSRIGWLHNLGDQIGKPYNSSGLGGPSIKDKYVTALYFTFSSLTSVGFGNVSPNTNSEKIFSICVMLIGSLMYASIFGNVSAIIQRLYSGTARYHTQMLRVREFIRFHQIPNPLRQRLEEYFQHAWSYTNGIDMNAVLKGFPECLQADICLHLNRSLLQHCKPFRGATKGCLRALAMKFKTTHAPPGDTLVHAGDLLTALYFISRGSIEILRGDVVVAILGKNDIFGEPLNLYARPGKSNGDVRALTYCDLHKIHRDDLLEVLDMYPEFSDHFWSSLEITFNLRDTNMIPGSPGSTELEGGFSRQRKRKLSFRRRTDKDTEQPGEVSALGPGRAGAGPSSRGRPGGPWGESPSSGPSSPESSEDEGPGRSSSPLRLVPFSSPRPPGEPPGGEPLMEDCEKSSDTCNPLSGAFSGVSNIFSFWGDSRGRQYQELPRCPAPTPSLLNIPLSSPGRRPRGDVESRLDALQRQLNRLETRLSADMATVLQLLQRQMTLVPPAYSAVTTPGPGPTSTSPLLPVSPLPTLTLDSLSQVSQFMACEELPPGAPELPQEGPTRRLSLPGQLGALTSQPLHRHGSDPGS
smiles,measurement,setting,value
CC(=O)N[C@@H](CS)C(=O)O [ACETYLCYSTEINE],Survival,Staphylococcus aureus [1],51.3%
same,Survival,[2],54.3%
same,Survival,[3],52%
same,Survival,[4],53%
OO [HYDROGEN PEROXIDE],MIC,Staphylococcus aureus [5],0.15%
Cc1ncc2n1-c1ccc(Cl)cc1C(c1ccccc1F)=NC2 [MIDAZOLAM],half-life at 2 µM,[6],4.2 min
same,CLH,Liver,330 µL/min/mg
O=P(O)(O)C(CCCc1cccc(Oc2ccccc2)c1)S(=O)(=O)O (centres undefined),IC50,[7],110 nM
CC[C@H]1OC(=O)[C@H](C)[C@@H](O[C@H]2C[C@@](C)(OC)[C@@H](O)[C@H](C)O2)[C@H](C)[C@@H](O[C@@H]2O[C@H](C)C[C@H](N(C)C)[C@H]2O)[C@](C)(O)C[C@@H](C)C(=O)[C@H](C)[C@@H](O)[C@]1(C)O [ERYTHROMYCIN],MIC,"Staphylococcus aureus [5]; Staphylococcus aureus, Newman, 24 h, read-out: MIC",0.125 µg/mL
CN[C@H](CC(C)C)C(=O)N[C@H]1C(=O)N[C@@H](CC(N)=O)C(=O)N[C@H]2C(=O)N[C@H]3C(=O)N[C@H](C(=O)N[C@H](C(=O)O)c4cc(O)cc(O)c4-c4cc3ccc4O)[C@H](O)c3ccc(c(Cl)c3)Oc3cc2cc(c3O[C@@H]2O[C@H](CO)[C@@H](O)[C@H](O)[C@H]2O[C@H]2C[C@](C)(N)[C@H](O)[C@H](C)O2)Oc2ccc(cc2Cl)[C@H]1O,Activity,Staphylococcus aureus [8],Active
same,Activity,Staphylococcus aureus [9],Active
same,Activity,Staphylococcus aureus [10],Active
same,Activity,Staphylococcus aureus [11],Active
same,Activity,Staphylococcus aureus [12],Active
same,Activity,Staphylococcus aureus [13],Active
CC(=O)NC[C@H]1CN(c2ccc(N3CCOCC3)c(F)c2)C(=O)O1,Activity,Staphylococcus aureus [8],Active
same,Activity,Staphylococcus aureus [14],Active
same,Activity,Staphylococcus aureus [15],Active
same,Activity,Staphylococcus aureus [16],Active
same,Activity,Staphylococcus aureus [11],Active
same,Activity,Staphylococcus aureus [12],Active
same,Activity,Staphylococcus aureus [13],Active
same,Activity,Staphylococcus aureus [17],Active
CN(C/C=C/c1ccc(C(F)(F)F)cc1)Cc1cccc2ccoc12.Cl,IC50,[18],3.4 nM
same,IC50,[19],5.5 nM
same,IC50,[20],0.4 nM
same,IC50,[21],6.7 nM
same,solubility at 24 h,[22],10000 µg/mL
same,IC50,[23],3700 nM
same,IC50,[24],300 nM
same,MIC80,Trichophyton rubrum,16 µg/mL
same,MIC80,Nannizzia gypsea,32 µg/mL
same,MIC80,Trichophyton verrucosum,> 64 µg/mL
same,MIC80,[25],> 64 µg/mL
